Several values for one entry are separate records, joined by “and”; a condition that tells them apart may be missing. Equal values may be shown once.
Assays:
[1] = In vitro cell viability assay; format: cell-based; details: human, SH-SY5Y cells
Summary of the method: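 SH-SY5Y cells seeded at 5 × 10^3 per well and allowed 24 h before test compound addition at 10, 20, 40, 60, 80 and 100 μmol/L. After 48 h exposure, MTT was added for 4 h at 37 °C. Formazan was dissolved in DMSO, and absorbance was read at 570 nm.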

PDE9A2 = PDE9A2 (Homo sapiens, UniProt O76083); assay: In vitro bioassay for inhibition of PDE9; format: biochemical; details: for IC50: IC50 against PDE9, mean of three independent determinations
Sequence of PDE9A2 (O76083 1-533 isoform O76083-2): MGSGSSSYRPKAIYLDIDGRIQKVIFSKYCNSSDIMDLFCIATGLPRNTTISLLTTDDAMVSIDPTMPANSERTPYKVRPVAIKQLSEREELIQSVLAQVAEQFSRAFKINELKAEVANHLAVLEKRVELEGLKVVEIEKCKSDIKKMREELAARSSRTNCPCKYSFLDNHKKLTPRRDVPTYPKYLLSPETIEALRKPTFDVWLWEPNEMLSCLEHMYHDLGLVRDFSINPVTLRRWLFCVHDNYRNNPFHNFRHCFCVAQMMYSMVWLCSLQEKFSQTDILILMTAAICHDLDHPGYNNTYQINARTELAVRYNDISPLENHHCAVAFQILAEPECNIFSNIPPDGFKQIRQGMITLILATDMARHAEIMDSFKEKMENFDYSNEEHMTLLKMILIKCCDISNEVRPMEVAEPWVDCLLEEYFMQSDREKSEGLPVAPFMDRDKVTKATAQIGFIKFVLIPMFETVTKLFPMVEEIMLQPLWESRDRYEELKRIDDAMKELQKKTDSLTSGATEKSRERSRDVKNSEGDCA

IC50 (PDE9A2) | fold more potent than PF-04447943 (PDE9 IC50) (PDE9A2; vs PF-04447943) [fold] | fold increase of IC50 potency compared with compound 5b (PDE9A2; vs compound 5b) [fold] | inhibition against PDE9A (PDE9A2; at the concentration of 5 mmol/L) | Compound | viability at 48 h, 40 μmol/L [1] [%] | viability at 48 h, 100 μmol/L [1] [%]
< 5 nM | 8 | 20 | – | O=C1NC(=O)/C(=C/c2ccc(OCCNc3nc4c(cnn4C4CCCC4)c(=O)[nH]3)c(F)c2)S1 [Compound 11a, (Z)-5-(4-(2-((1-Cyclopentyl-4-oxo-4,5-dihydro-1H-pyrazolo[3,4-d]pyrimidin-6-yl)amino)ethoxy)-3-fluorobenzylidene)thiazolidine-2,4-dione] | 55 | 34
< 5 nM and 3.3 nM | – | – | – | COc1cc(/C=C2\SC(=O)NC2=O)cc(F)c1OCCNc1nc2c(cnn2C2CCCC2)c(=O)[nH]1 [Compound 11c, (Z)-5-(4-(2-((1-Cyclopentyl-4-oxo-4,5-dihydro-1H-pyrazolo[3,4-d]pyrimidin-6-yl)amino)ethoxy)-3-fluoro-5-methoxybenzylidene)thiazolidine-2,4-dione] | 84 | 57
76 nM | – | – | – | COc1cc(/C=C2\SC(=O)NC2=O)ccc1OCCNc1nc2c(cnn2C2CCCC2)c(=O)[nH]1 [Compound 11d, (Z)-5-(4-(2-((1-Cyclopentyl-4-oxo-4,5-dihydro-1H-pyrazolo[3,4-d]pyrimidin-6-yl)amino)ethoxy)-3-methoxybenzylidene)thiazolidine-2,4-dione] | – | –
< 5 nM and 3.5 nM | – | – | – | O=C1NC(=O)C(Cc2ccc(OCCNc3nc4c(cnn4C4CCCC4)c(=O)[nH]3)c(F)c2)S1 (centres unmarked) [Compound 14a, 5-(4-(2-((1-Cyclopentyl-4-oxo-4,5-dihydro-1H-pyrazolo[3,4-d]pyrimidin-6-yl)amino)ethoxy)-3-fluorobenzyl)thiazolidine-2,4-dione] | 82 | 52
< 5 nM and 4.2 nM | – | – | – | COc1cc(CC2SC(=O)NC2=O)cc(F)c1OCCNc1nc2c(cnn2C2CCCC2)c(=O)[nH]1 (centres unmarked) [Compound 14c, 5-(4-(2-((1-Cyclopentyl-4-oxo-4,5-dihydro-1H-pyrazolo[3,4-d]pyrimidin-6-yl)amino)ethoxy)-3-fluoro-5-methoxybenzyl)thiazolidine-2,4-dione] | 93 | 62
98 nM | – | – | – | C[C@@H](COc1ccc(CC2SC(=O)NC2=O)cc1)Nc1nc2c(cnn2C2CCCC2)c(=O)[nH]1 (stereo partly drawn) [Compound 15, 5-(4-((S)-2-((1-Cyclopentyl-4-oxo-4,5-dihydro-1H-pyrazolo[3,4-d]pyrimidin-6-yl)amino)propoxy)benzyl)thiazolidine-2,4-dione] | – | –
– | – | – | no inhibition | CN(CCOc1ccc(CC2SC(=O)NC2=O)cc1)c1ccccn1 (centres unmarked) [Rosiglitazone, reference compound] | – | –
